Data: ChEMBL document CHEMBL1123424, “Conformationally defined adrenergic agents. 2. Catechol imidazoline derivatives: biological effects at alpha 1 and alpha 2 adrenergic receptors” (J Med Chem, 1986)

How the values were obtained:
[1] = target: T1, Adrenergic receptor alpha-2 (Rattus norvegicus, UniProt P22086+P19328+P22909); experiment: The compound was evaluated for the binding affinity towards alpha-2 adrenergic receptor from rat cortex
T1 sequence (P22086 whole entry): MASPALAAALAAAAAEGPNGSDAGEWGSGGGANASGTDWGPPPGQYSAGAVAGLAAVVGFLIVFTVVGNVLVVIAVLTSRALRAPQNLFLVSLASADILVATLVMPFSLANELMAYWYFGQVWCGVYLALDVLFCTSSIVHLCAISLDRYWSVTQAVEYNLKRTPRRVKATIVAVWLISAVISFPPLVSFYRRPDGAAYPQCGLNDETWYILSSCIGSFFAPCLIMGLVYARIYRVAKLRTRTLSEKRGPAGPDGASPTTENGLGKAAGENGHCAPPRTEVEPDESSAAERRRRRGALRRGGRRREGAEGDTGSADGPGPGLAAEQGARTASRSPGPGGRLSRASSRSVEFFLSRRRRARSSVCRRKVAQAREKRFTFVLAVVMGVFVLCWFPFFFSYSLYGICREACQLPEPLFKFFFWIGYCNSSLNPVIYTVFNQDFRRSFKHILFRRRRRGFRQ
T1 sequence (P19328 whole entry): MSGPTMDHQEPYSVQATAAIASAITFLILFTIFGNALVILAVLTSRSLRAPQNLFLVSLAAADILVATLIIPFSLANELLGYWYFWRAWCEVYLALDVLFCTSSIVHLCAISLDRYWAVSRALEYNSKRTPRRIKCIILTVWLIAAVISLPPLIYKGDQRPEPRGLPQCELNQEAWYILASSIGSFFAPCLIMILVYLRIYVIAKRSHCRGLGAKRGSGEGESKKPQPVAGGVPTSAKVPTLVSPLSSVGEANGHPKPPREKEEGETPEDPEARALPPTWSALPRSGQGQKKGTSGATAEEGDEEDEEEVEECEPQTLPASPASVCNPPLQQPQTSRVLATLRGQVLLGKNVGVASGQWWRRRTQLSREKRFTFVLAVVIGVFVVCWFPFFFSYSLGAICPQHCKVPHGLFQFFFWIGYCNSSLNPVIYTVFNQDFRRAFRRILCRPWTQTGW
T1 sequence (P22909 whole entry): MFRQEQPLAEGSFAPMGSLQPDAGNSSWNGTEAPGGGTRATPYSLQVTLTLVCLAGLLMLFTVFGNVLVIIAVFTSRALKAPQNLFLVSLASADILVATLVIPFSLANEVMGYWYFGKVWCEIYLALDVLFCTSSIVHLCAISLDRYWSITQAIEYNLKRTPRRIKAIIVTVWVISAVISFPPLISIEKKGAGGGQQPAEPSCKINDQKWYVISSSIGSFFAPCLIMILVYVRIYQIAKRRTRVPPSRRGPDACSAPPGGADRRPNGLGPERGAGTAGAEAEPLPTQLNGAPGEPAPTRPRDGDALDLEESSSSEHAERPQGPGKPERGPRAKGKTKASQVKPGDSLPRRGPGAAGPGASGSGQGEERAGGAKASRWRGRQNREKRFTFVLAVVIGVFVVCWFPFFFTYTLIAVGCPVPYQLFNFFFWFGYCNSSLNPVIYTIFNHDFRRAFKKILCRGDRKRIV
Procedure, shortened: (§1)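 Washed membranes of pooled male Sprague-Dawley rat cerebral cortex in 50 mM Tris-HCl pH 7.7, 50-150 μg/mL protein. [3H]rauwolscine incubated 2 h at 4 °C, then filtration. Nonspecific binding with phentolamine 10⁻⁵ M. At least four test concentrations between 10⁻¹⁰ and 10⁻³ M, in duplicate. IC50 from logit-log plot, Ki by Cheng-Prusoff.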

[2] = target: T1, Adrenergic receptor alpha-2; experiment: The compound was evaluated for the inhibition of [3H]rauwolscine binding to alpha-2-adrenergic receptor from rat cortex; procedure, shortened: as §1
[3] = target: T2, Adrenergic receptor alpha-1 (Rattus norvegicus, UniProt P15823+P23944+P43140); experiment: The compound was evaluated for the inhibition of [3H]prazosin binding to alpha-1 adrenergic receptor from rat liver
T2 sequence (P15823 whole entry): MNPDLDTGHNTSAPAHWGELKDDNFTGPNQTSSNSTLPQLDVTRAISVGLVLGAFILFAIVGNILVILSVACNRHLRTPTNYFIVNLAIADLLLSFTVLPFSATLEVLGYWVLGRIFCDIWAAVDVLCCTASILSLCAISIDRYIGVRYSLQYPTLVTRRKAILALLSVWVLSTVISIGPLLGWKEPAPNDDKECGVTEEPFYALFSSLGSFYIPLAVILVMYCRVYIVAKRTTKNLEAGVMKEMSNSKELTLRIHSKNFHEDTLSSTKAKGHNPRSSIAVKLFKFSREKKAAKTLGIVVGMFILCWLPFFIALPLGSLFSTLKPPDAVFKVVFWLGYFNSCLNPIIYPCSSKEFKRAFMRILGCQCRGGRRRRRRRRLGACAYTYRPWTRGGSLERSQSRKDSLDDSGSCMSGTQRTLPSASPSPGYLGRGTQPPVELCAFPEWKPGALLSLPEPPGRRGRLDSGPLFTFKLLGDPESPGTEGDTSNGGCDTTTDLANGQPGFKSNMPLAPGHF
T2 sequence (P23944 whole entry): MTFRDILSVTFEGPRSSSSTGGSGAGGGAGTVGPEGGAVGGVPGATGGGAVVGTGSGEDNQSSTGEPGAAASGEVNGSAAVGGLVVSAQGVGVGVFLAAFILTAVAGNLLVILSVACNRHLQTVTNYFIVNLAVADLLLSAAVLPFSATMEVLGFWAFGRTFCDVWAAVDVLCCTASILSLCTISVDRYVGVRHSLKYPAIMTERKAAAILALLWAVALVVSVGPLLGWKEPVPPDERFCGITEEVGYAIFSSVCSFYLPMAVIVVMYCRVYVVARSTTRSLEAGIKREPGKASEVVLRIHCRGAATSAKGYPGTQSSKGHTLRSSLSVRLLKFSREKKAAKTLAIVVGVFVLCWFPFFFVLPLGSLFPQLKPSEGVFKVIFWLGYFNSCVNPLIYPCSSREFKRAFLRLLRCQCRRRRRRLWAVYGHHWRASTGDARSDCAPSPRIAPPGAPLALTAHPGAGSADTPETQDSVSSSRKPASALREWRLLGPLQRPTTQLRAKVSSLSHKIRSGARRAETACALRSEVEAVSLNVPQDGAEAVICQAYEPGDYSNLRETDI
T2 sequence (P43140 whole entry): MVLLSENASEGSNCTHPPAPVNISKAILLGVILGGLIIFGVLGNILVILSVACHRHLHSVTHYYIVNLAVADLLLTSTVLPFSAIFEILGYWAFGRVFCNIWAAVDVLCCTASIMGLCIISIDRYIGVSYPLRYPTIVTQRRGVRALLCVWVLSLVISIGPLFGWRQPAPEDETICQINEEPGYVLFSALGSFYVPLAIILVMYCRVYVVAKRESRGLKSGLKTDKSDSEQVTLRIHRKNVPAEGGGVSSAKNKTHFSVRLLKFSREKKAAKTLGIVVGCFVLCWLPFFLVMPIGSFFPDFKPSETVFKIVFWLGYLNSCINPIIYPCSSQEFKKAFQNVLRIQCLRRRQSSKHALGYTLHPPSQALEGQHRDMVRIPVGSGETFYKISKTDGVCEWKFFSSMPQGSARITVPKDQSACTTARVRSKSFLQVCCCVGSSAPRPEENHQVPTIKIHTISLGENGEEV
Procedure, shortened: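 Washed rat liver membranes (male Sprague-Dawley) in 50 mM Tris-HCl pH 7.7, 50-150 μg/mL protein. [3H]prazosin incubated 50 min at 25 °C, then filtration. Nonspecific binding with phentolamine 10⁻⁵ M. At least four test concentrations between 10⁻¹⁰ and 10⁻³ M, in duplicate. IC50 from logit-log plot, Ki by Cheng-Prusoff.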

Canis familiaris [4] = species on record: Canis familiaris; experiment: The compound was evaluated for the alpha-2-adrenergic activity in PBZ-pretreated dog saphenous vein as E max; assay type: functional; conditions: Canis lupus familiaris
Procedure, shortened: (§2)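 Dog saphenous vein strips, gassed 95% O2/5% CO2, 37 °C, pH 7.45, 2 g preload, isometric contraction. After 15-20 min equilibration, maximal NE contraction (1 × 10⁻⁴ M) and 60 min wash. Phenoxybenzamine 1 × 10⁻⁷ M for 30 min, 60 min washout. Control cumulative NE curve, washout 45-60 min, then cumulative test-agonist curve. Index = ED50 NE/ED50 CPD per experiment, averaged.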

Oryctolagus cuniculus = species on record: Oryctolagus cuniculus; experiment: The compound was evaluated for the alpha-1-adrenergic activity in isolated rabbit aortic tissue as E max; assay type: functional; conditions: Aorta
Procedure, shortened: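 Rabbit aorta helical strip in Krebs buffer, pH 7.4, 37 °C, 2 g initial tension, isometric contraction. […] Washout every 10-15 min for 60-90 min, then cumulative test-compound curve in the same tissue. Index = ED50 NE/ED50 CPD, calculated per experiment, then averaged.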

[5] = target: Adrenergic receptor alpha-1 (Homo sapiens) (UniProt P35348+P25100+P35368); experiment: Index is the ratio between ED50 value of Norepinephrine to test compound at alpha-1 adrenergic receptor
[6] = target: Adrenergic receptor alpha-2 (Homo sapiens) (UniProt P08913+P18825+P18089); experiment: Index is the ratio between ED50 value of Norepinephrine to test compound at alpha-2 adrenergic receptor; procedure, shortened: as §2
Canis familiaris [7] = species on record: Canis familiaris; experiment: The compound was evaluated for the alpha-2-adrenergic activity in PBZ-pretreated dog saphenous vein as EED50 CPD; assay type: functional, Canis lupus familiaris; procedure, shortened: as §2

Compound | Ki [1] [nM] | IC50 [2] [nM] | IC50 [3] [µM] | Ki [3] [nM] | Emax (Canis familiaris [4]) [%] | Emax (Oryctolagus cuniculus) [%] | Ratio [5] | Ratio [6] | ED50 (Canis familiaris [7])
Br.Oc1ccc2c(c1O)CCC2C1=NCCN1 (stereo not given) | 3.1 | 3.3 | 1.57 | 350 | 102 | 124 | 12 | 22 | 
Br.Oc1ccc2c(c1O)CCCCC2C1=NCCN1 (stereo not given) | 4000 | 4200 | 56 | 13000 |  |  |  | 0.03 | 350
Br.Oc1ccc2c(c1O)CCCC2C1=NCCN1 (stereo not given) | 6.5 | 7 | 2.5 | 400 | 102 | 114 | 13 | 188 | 
Br.Oc1ccc2c(c1O)CC2C1=NCCN1 (stereo not given) | 46 | 49 | 4.4 | 1100 | 67 | 98 | 0.4 | 1.8 | 
